Test results published in ChEMBL document CHEMBL4325837, “Discovery of novel NO-releasing celastrol derivatives with Hsp90 inhibition and cytotoxic activities” (Eur J Med Chem, 2018).
Activity calls are given as the source filed them. No cut-off for these calls is given here.

How the values were obtained:
[1] = Drug metabolism in human A549 cells assessed as nitric oxide release at 4 uM measured up to 24 hrs; format: ADME, cell-based; conditions: a549, 24 h
Outline: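 A549 cells were seeded at 5.0 × 10⁴ cells/ml in 100 μL wells and grown 24 h at 37 °C. Hybrids were added at 4 μM for varying times, with 24 h used for the full set. NO was measured with a Nitrate/Nitrite assay kit against a standard curve, reading OD at 550 nm. Values are the mean of three independent experiments.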

MCF7 = test: Antiproliferative activity against human MCF7 cells after 48 hrs by MTT assay; format: functional, cell-based; conditions: MCF7, 48 h
Outline: (§1)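 MTT assay. Cells were seeded at 5.0 × 10⁴ cells/ml in 100 μL per well and grown 24 h. They were then exposed to a range of concentrations for 48 h. MTT (5 mg/ml) was added for 4 h, the supernatant was removed and DMSO was added. OD was read at 570 nm. Assays were run in triplicate and IC50 is reported as mean ± SD, n = 3.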

HOS = test: Antiproliferative activity against human HOS cells after 48 hrs by MTT assay; format: functional, cell-based; outline: as §1
A549 [2] = test: Antiproliferative activity against human A549 cells after 48 hrs by MTT assay; format: functional, cell-based; conditions: A549, 48 h; outline: as §1
HepG2 = test: Antiproliferative activity against human HepG2 cells after 48 hrs by MTT assay; format: functional, cell-based; conditions: HepG2, 48 h; outline: as §1
A549 [3] = test: Induction of apoptosis in human A549 cells assessed as late apoptotic cells at 1.2 uM after 48 hrs by Annexin V-FITC/propidium iodide staining-based flow cytometric analysis (reference value: 0.4%); format: functional
A549 [4] = test: Induction of apoptosis in human A549 cells assessed as viable cells at 1.2 uM after 48 hrs by Annexin V-FITC/propidium iodide staining-based flow cytometric analysis (reference value: 98.5%); format: functional; conditions: A549, 48 h, read-out: Activity
A549 [5] = test: Induction of apoptosis in human A549 cells assessed as necrotic cells at 1.2 uM after 48 hrs by Annexin V-FITC/propidium iodide staining-based flow cytometric analysis (reference value: 0.6%); format: functional
[6] = target: Heat shock protein HSP90 (Homo sapiens) (UniProt P07900+P08238); test: Inhibition of HSP90 in human A549 cells assessed as decrease in Akt phosphorylation at 2.5 uM after 24 hrs by Western blot analysis; format: cell-based
A549 [7] = test: Induction of apoptosis in human A549 cells assessed as early apoptotic cells at 1.2 uM after 48 hrs by Annexin V-FITC/propidium iodide staining-based flow cytometric analysis (reference value: 0.5%); format: functional

SMILES | Drug metabolism [1] | IC50 (MCF7) [nM] | IC50 (HOS) [nM] | IC50 (A549 [2]) [nM] | IC50 (HepG2) [nM] | Activity (A549 [3]) [%] | viability at 1.2 µM (A549 [4]) [%] | Activity (A549 [5]) [%] | inhibition [6] | Activity (A549 [7]) [%]
CC1=C(O)C(=O)C=C2C1=CC=C1[C@@]2(C)CC[C@@]2(C)[C@@H]3C[C@](C)(C(=O)OCCCCO[N+](=O)[O-])CC[C@]3(C)CC[C@]12C | Metabolite_Detected | 3820 | 2430 | 4210 | 6080 |  |  |  |  | 
CC1=C(O)C(=O)C=C2C1=CC=C1[C@@]2(C)CC[C@@]2(C)[C@@H]3C[C@](C)(C(=O)OCCCOc4no[n+]([O-])c4S(=O)(=O)c4ccccc4)CC[C@]3(C)CC[C@]12C |  | 2120 | 1870 | 2890 | 4530 |  |  |  |  | 
CC1=C(O)C(=O)C=C2C1=CC=C1[C@@]2(C)CC[C@@]2(C)[C@@H]3C[C@](C)(C(=O)O)CC[C@]3(C)CC[C@]12C [CELASTROL] |  | 1560 | 930 | 1430 to 1570 | 1620 | 11.2 | 75.8 | 5.2 | Active | 7.8
CC1=C(O)C(=O)C=C2C1=CC=C1[C@@]2(C)CC[C@@]2(C)[C@@H]3C[C@](C)(C(=O)OCCCO[N+](=O)[O-])CC[C@]3(C)CC[C@]12C | Metabolite_Detected | 2540 | 1370 | 3220 | 1850 |  |  |  |  | 
CC1=C(O)C(=O)C=C2C1=CC=C1[C@@]2(C)CC[C@@]2(C)[C@@H]3C[C@](C)(C(=O)OCC(C)COc4no[n+]([O-])c4S(=O)(=O)c4ccccc4)CC[C@]3(C)CC[C@]12C (stereo partly drawn) | Metabolite_Detected | 1490 | 1670 | 1110 | 2390 |  |  |  |  | 
CC1=C(O)C(=O)C=C2C1=CC=C1[C@@]2(C)CC[C@@]2(C)[C@@H]3C[C@](C)(C(=O)OCCOc4no[n+]([O-])c4S(=O)(=O)c4ccccc4)CC[C@]3(C)CC[C@]12C | Metabolite_Detected | 2760 | 1690 | 2280 | 4750 |  |  |  |  | 
CC1=C(O)C(=O)C=C2C1=CC=C1[C@@]2(C)CC[C@@]2(C)[C@@H]3C[C@](C)(C(=O)NCCOc4no[n+]([O-])c4S(=O)(=O)c4ccccc4)CC[C@]3(C)CC[C@]12C | Metabolite_Detected | 1520 | 1470 | 1080 | 3820 |  |  |  |  | 
